Laboratory results published in the M2OR odorant receptor database.
Substitutions are numbered along the chain they refer to.

Tests used:
Conditions in all cases: stereoisomer not certain
OR8B4 (Homo sapiens) = target: T1, OR8B4 (Homo sapiens) (UniProt Q96RC9)
T1 sequence (whole entry): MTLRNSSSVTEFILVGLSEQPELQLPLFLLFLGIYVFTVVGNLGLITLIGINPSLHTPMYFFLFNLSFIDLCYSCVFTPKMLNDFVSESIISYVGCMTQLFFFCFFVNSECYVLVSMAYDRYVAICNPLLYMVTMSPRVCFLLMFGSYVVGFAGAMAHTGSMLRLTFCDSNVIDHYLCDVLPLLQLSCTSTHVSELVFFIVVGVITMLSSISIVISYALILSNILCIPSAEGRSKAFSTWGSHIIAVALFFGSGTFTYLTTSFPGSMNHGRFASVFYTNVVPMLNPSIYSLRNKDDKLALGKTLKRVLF
Outline: (§1)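 Each entry records the cell line, G-protein, co-transfected protein and tags used. Methods varied with the source, often transient luciferase assays in mammalian cell lines. A receptor–molecule pair is called responsive (active) if the original authors judged its signal statistically different from baseline and non-responsive (inactive) otherwise.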

OR8B8 (Homo sapiens) = target: T2, OR8B8 (Homo sapiens) (UniProt Q15620)
T2 sequence (whole entry): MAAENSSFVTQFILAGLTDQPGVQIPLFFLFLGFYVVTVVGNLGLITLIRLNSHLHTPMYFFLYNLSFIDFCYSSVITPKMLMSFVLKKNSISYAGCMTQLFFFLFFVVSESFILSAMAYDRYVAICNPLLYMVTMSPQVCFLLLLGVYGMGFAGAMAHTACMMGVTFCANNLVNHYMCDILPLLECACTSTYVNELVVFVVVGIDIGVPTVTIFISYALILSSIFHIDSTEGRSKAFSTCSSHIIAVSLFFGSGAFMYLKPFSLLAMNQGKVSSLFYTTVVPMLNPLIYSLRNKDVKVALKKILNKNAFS
Outline: as §1

OR8D1 (Homo sapiens) = target: T3, OR8D1 (Homo sapiens) (UniProt Q8WZ84)
T3 sequence (whole entry): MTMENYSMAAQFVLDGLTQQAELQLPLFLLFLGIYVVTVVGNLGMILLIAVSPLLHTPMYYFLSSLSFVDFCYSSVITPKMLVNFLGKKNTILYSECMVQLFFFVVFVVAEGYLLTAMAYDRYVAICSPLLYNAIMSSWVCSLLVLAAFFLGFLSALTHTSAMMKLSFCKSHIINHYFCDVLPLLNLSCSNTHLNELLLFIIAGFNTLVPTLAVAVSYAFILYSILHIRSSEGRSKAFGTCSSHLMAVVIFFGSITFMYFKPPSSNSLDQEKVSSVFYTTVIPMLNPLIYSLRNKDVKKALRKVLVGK
Outline: as §1

OR8D2 (Homo sapiens) = target: T4, OR8D2 (Homo sapiens) (UniProt Q9GZM6)
T4 sequence (whole entry): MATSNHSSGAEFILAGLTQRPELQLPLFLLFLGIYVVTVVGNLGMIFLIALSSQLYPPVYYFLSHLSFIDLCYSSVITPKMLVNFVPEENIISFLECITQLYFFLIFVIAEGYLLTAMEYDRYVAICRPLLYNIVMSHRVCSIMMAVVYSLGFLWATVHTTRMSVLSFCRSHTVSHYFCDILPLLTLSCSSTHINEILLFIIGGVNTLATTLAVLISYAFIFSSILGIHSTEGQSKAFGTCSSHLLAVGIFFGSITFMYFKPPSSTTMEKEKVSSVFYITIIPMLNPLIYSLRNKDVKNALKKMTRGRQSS
Outline: as §1

OR8D4 (Homo sapiens) = target: T5, OR8D4 (Homo sapiens) (UniProt Q8NGM9)
T5 sequence (whole entry): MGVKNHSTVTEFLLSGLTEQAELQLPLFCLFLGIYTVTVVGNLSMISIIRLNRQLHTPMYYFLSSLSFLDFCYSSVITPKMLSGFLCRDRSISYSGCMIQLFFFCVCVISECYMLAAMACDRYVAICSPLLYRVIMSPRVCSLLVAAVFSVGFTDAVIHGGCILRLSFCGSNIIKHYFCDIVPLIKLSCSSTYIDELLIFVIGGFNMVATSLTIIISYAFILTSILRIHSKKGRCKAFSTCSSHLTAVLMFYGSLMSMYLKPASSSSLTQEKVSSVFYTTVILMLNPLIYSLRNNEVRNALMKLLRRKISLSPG
Outline: as §1

OR8G1 (Homo sapiens) = target: T6, OR8G1 (Homo sapiens) (UniProt Q15617)
T6 sequence (whole entry): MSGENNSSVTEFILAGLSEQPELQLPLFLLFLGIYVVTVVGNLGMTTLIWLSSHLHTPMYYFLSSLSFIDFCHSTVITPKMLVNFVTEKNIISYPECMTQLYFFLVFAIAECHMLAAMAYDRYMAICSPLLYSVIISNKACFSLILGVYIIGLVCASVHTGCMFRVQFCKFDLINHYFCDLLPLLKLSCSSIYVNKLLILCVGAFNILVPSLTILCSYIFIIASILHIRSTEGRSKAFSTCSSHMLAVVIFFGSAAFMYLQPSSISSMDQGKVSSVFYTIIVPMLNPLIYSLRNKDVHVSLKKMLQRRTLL
Outline: as §1

OR8G5 (Homo sapiens) = target: T7, OR8G5 (Homo sapiens) (UniProt Q8NG78)
T7 sequence (whole entry): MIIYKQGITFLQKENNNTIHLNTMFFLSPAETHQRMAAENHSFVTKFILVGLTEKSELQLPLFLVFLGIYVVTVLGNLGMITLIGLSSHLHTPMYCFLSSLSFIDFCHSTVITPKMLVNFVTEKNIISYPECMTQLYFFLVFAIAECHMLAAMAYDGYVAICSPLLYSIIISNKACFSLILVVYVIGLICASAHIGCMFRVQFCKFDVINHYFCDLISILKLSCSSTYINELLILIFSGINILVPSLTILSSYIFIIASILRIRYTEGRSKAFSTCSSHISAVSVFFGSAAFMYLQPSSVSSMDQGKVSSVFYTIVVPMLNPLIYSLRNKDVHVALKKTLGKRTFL
Outline: as §1

OR8H1 (Homo sapiens) = target: T8, OR8H1 (Homo sapiens) (UniProt Q8NGG4)
T8 sequence (whole entry): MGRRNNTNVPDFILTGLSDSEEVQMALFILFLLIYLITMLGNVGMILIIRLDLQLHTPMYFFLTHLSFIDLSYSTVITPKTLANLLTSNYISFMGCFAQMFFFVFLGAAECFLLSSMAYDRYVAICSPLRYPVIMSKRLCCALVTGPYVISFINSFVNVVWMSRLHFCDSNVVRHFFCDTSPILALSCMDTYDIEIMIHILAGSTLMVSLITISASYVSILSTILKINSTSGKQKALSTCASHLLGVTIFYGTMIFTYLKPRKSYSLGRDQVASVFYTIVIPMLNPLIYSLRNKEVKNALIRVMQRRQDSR
Outline: as §1

OR8H2 (Homo sapiens) = target: T9, OR8H2 (Homo sapiens) (UniProt Q8N162)
T9 sequence (whole entry): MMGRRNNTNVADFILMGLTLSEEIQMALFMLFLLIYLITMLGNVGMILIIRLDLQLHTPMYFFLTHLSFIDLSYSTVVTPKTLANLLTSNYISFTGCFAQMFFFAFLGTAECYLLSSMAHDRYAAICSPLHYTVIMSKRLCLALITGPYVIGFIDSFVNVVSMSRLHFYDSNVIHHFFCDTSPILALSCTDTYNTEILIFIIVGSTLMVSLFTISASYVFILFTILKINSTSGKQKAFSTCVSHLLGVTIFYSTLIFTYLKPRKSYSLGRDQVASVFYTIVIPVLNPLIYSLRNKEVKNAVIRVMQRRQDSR
Outline: as §1

OR8H3 (Homo sapiens) = target: T10, OR8H3 (Homo sapiens) (UniProt Q8N146)
T10 sequence (whole entry): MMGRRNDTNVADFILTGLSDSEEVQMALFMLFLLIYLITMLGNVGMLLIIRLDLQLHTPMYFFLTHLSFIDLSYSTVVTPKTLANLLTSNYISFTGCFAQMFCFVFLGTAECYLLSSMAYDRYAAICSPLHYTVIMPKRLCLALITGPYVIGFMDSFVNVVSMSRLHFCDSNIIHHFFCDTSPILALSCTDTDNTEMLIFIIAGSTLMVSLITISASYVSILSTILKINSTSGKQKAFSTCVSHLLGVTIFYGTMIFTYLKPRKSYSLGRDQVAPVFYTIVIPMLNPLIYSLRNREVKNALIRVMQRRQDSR
Outline: as §1

OR8B3 H20R Q24R M114I = tested on: T11, OR8B3 H20R Q24R M114I
T11 sequence (whole entry): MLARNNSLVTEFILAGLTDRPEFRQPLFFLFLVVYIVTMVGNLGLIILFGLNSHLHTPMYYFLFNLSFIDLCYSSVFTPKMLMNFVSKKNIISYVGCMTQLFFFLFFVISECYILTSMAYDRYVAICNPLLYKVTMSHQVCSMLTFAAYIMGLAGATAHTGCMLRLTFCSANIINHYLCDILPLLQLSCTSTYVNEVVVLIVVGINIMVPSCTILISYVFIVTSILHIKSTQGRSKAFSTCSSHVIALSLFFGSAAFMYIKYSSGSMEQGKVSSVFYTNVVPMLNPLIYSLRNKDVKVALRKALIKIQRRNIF
Outline: as §1

OR8B3 H20R Q24R Y113H = tested on: T12, OR8B3 H20R Q24R Y113H
T12 sequence (whole entry): T11 sequence (whole entry) with Y113H, I114M
Outline: as §1

OR8B3 H20R Q24R = tested on: T13, OR8B3 H20R Q24R
T13 sequence (whole entry): T11 sequence (whole entry) with I114M
Outline: as §1

OR8B4 = tested on: T14, OR8B4
T14 sequence (whole entry): T1 sequence (whole entry) with E22G
Outline: as §1

OR8B8 L101P = tested on: T15, OR8B8 L101P
T15 sequence (whole entry): T2 sequence (whole entry) with L101P
Outline: as §1

OR8D1 C127G L194P = tested on: T16, OR8D1 C127G L194P
T16 sequence (whole entry): T3 sequence (whole entry) with C127G, L194P
Outline: as §1

OR8D4 C120Y R133K = tested on: T17, OR8D4 C120Y R133K
T17 sequence (whole entry): T5 sequence (whole entry) with C120Y, R133K
Outline: as §1

OR8H2 H120Y Y169C V284M = tested on: T18, OR8H2 H120Y Y169C V284M
T18 sequence (whole entry): T9 sequence (whole entry) with H120Y, Y169C, V284M
Outline: as §1

OR8H3 = tested on: T19, OR8H3
T19 sequence (whole entry): T10 sequence (whole entry) with P137S
Outline: as §1

OR8D1 L194P = tested on: T20, OR8D1 L194P
T20 sequence (whole entry): T3 sequence (whole entry) with L194P
Outline: as §1

Measured: odorant receptor agonist call

CC1CCCCCCCCCCCCC(=O)C1 (stereo not given)
inactive: OR8B4 (Homo sapiens) | OR8B8 (Homo sapiens) | OR8D1 (Homo sapiens) | OR8D2 (Homo sapiens) | OR8D4 (Homo sapiens) | OR8G1 (Homo sapiens) | OR8G5 (Homo sapiens) | OR8H1 (Homo sapiens) | OR8H2 (Homo sapiens) | OR8H3 (Homo sapiens)

Cc1occc(=O)c1O
inactive: OR8D1 (Homo sapiens)

CCCCCCCCCC(=O)OCC
inactive: OR8D1 (Homo sapiens)

CSCCC=O
inactive: OR8D1 (Homo sapiens)

C=CCSC
inactive: OR8D1 (Homo sapiens)

C=C(C)C1CC=C(C)CC1 (stereo not given)
inactive: OR8D1 (Homo sapiens)

CC(=O)c1c(C)c([N+](=O)[O-])c(C(C)(C)C)c([N+](=O)[O-])c1C
inactive: OR8B4 (Homo sapiens) | OR8B8 (Homo sapiens) | OR8D1 (Homo sapiens) | OR8D2 (Homo sapiens) | OR8D4 (Homo sapiens) | OR8G1 (Homo sapiens) | OR8G5 (Homo sapiens) | OR8H1 (Homo sapiens) | OR8H2 (Homo sapiens) | OR8H3 (Homo sapiens)

CCCCCCC=CCCC=O
not listed: OR8D1 L194P
inactive: all other assays above

CC1=NC(C)C(C)S1 (stereo not given)
inactive: all assays above

COc1ccc2ccc(=O)oc2c1
inactive: OR8D1 (Homo sapiens)

CCCCCC(=O)C(C)C(C)=O (stereo not given)
inactive: OR8B4 (Homo sapiens) | OR8B8 (Homo sapiens) | OR8D1 (Homo sapiens) | OR8D2 (Homo sapiens) | OR8D4 (Homo sapiens) | OR8G1 (Homo sapiens) | OR8G5 (Homo sapiens) | OR8H1 (Homo sapiens) | OR8H2 (Homo sapiens) | OR8H3 (Homo sapiens)

CCCC(S)CCOC(C)=O (stereo not given)
inactive: all assays above
